# Data from ChEMBL document CHEMBL1649269, “In vitro activities of three new dihydrofolate reductase inhibitors against clinical isolates of gram-positive bacteria” (2009).
# Experiments:
# Staphylococcus aureus [1] = assay: Antimicrobial activity against methicillin-sensitive Staphylococcus aureus assessed as susceptible isolates by agar dilution method; type: functional
# Outline: (§1)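 MICs against clinical MRSA or MSSA isolates by CLSI agar dilution, with S. aureus ATCC 29213 as control strain. Percentage of susceptible isolates was calculated from the MICs using CLSI breakpoints.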
# Staphylococcus aureus [2] = assay: Antimicrobial activity against methicillin-resistant Staphylococcus aureus assessed as susceptible isolates by agar dilution method; type: functional; outline: as §1
# Staphylococcus aureus [3] = assay: Antimicrobial activity against Heterovancomycin-resistant Staphylococcus aureus by agar dilution method; type: functional
# Outline: (§2)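 Clinical S. aureus isolates classed as hVISA or VISA by population analysis profiling. MICs by CLSI agar dilution, with S. aureus ATCC 29213 as control strain.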
# Staphylococcus aureus [4] = assay: Antimicrobial activity against Heterovancomycin-resistant Staphylococcus aureus assessed as susceptible isolates by agar dilution method; type: functional
# Staphylococcus aureus [5] = assay: Antimicrobial activity against vancomycin-resistant Staphylococcus aureus by agar dilution method; type: functional; outline: as §2
# Staphylococcus aureus [6] = assay: Antimicrobial activity against vancomycin-resistant Staphylococcus aureus assessed as susceptible isolates by agar dilution method; type: functional
# Staphylococcus [7] = assay: Antimicrobial activity against Coagulase-negative Staphylococcus by agar dilution method; type: functional
# Outline: (§3)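 CLSI agar dilution MIC testing of clinical isolates of staphylococci and Listeria. S. aureus ATCC 29213 and S. pneumoniae ATCC 49619 served as control strains. The percentage of susceptible isolates was calculated from CLSI breakpoints.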
# Staphylococcus [8] = assay: Antimicrobial activity against Coagulase-negative Staphylococcus assessed as susceptible isolates by agar dilution method; type: functional; outline: as §3
# [9] = tested on: Streptococcus sp. 'group A'; assay: Antimicrobial activity against Group A Streptococcus by agar dilution method; type: functional
# Outline: (§4)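 Clinical isolates of beta-hemolytic streptococci, S. mitis and S. pneumoniae were tested by CLSI methodology, with Mueller-Hinton medium supplemented with 5% lysed horse blood. S. aureus ATCC 29213 and S. pneumoniae ATCC 49619 served as control strains. The percentage of susceptible isolates was derived from CLSI breakpoints.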
# [10] = tested on: Streptococcus sp. 'group B'; assay: Antimicrobial activity against Group B Streptococcus by agar dilution method; type: functional; outline: as §4
# [11] = Antimicrobial activity against Group C Streptococcus by agar dilution method; type: functional; settings: Streptococcus sp. 'group C'; outline: as §4
# [12] = Antimicrobial activity against Group G Streptococcus by agar dilution method; type: functional; settings: Streptococcus sp. 'group G'; outline: as §4
# Streptococcus pneumoniae [13] = assay: Antimicrobial activity against Streptococcus pneumoniae by agar dilution method; type: functional; outline: as §4
# Streptococcus pneumoniae [14] = assay: Antimicrobial activity against Streptococcus pneumoniae assessed as susceptible isolates by agar dilution method; type: functional; outline: as §4
# Corynebacterium sp. [15] = assay: Antimicrobial activity against Corynebacterium spp. by agar dilution method; type: functional
# Listeria monocytogenes [16] = assay: Antimicrobial activity against Listeria monocytogenes by agar dilution method; type: functional; outline: as §3
# Streptococcus mitis [17] = assay: Antimicrobial activity against Streptococcus mitis by broth dilution method
# Staphylococcus aureus [18] = assay: Antimicrobial activity against methicillin-sensitive Staphylococcus aureus by agar dilution method; type: functional; outline: as §1
# Staphylococcus aureus [19] = assay: Antimicrobial activity against methicillin-resistant Staphylococcus aureus by agar dilution method; type: functional; outline: as §1
# [20] = tested on: Streptococcus sp. 'group A'; assay: Antimicrobial activity against Group A Streptococcus assessed as susceptible isolates by agar dilution method; type: functional; outline: as §4
# [21] = tested on: Streptococcus sp. 'group B'; assay: Antimicrobial activity against Group B Streptococcus assessed as susceptible isolates by agar dilution method; type: functional; outline: as §4
# [22] = Antimicrobial activity against Group C Streptococcus assessed as susceptible isolates by agar dilution method; type: functional, Streptococcus sp. 'group C'; outline: as §4
# [23] = Antimicrobial activity against Group G Streptococcus assessed as susceptible isolates by agar dilution method; type: functional, Streptococcus sp. 'group G'; outline: as §4
# Corynebacterium sp. [24] = assay: Antimicrobial activity against Corynebacterium spp. assessed as susceptible isolates by agar dilution method; type: functional
# Listeria monocytogenes [25] = assay: Antimicrobial activity against Listeria monocytogenes assessed as susceptible isolates by agar dilution method; type: functional; outline: as §3
# Streptococcus mitis [26] = assay: Antimicrobial activity against Streptococcus mitis assessed as susceptible isolates by agar dilution method; type: functional; settings: in the assay text read “broth dilution method” for “agar dilution method”; outline: as §4
Compound,Activity (Staphylococcus aureus [1]),MIC50 (Staphylococcus aureus [3]),MIC90 (Staphylococcus aureus [3]),MIC50 (Staphylococcus aureus [5]),MIC90 (Staphylococcus aureus [5]),MIC50 (Staphylococcus [7]),MIC90 (Staphylococcus [7]),Activity (Staphylococcus [8]),MIC50 [9],MIC90 [9],MIC50 [10],MIC90 [10],MIC50 [11],MIC90 [11],MIC50 [12],MIC90 [12],MIC50 (Streptococcus pneumoniae [13]),MIC90 (Streptococcus pneumoniae [13]),MIC50 (Corynebacterium sp. [15]),MIC90 (Corynebacterium sp. [15]),other results
COc1c(N2C[C@@H]3CCCN[C@@H]3C2)c(F)cc2c(=O)c(C(=O)O)cn(C3CC3)c12 [MOXIFLOXACIN],92%,4 µg/mL,4 µg/mL,8 µg/mL,8 µg/mL,0.25 µg/mL,8 µg/mL,55%,0.25 µg/mL,0.5 µg/mL,0.25 µg/mL,0.5 µg/mL,0.25 µg/mL,0.5 µg/mL,0.25 µg/mL,0.5 µg/mL,0.25 µg/mL,0.25 µg/mL,1 µg/mL,8 µg/mL,Activity (Staphylococcus aureus [2]): 4%; Activity (Staphylococcus aureus [4]): 8%; MIC (Staphylococcus aureus [5]): 8 µg/mL; Activity (Staphylococcus aureus [6]): 0%; MIC [9]: 0.25 µg/mL; MIC [10]: 0.25 µg/mL; MIC [11]: 0.25 µg/mL; MIC [12]: 0.25 µg/mL; Activity (Streptococcus pneumoniae [14]): 100%; MIC (Listeria monocytogenes [16]): 0.5 µg/mL; MIC50 (Listeria monocytogenes [16]): 0.5 µg/mL; MIC90 (Listeria monocytogenes [16]): 1 µg/mL; MIC50 (Streptococcus mitis [17]): 0.25 µg/mL
COc1cc(Cc2cnc(N)nc2N)cc(OC)c1OC [TRIMETHOPRIM],92%,1 µg/mL,16 µg/mL,1 µg/mL,32 µg/mL,16 µg/mL,32 µg/mL,48%,0.5 µg/mL,1 µg/mL,1 µg/mL,1 µg/mL,0.5 µg/mL,1 µg/mL,1 µg/mL,1 µg/mL,1 µg/mL,4 µg/mL,16 µg/mL,16 µg/mL,MIC50 (Staphylococcus aureus [18]): 1 µg/mL; MIC90 (Staphylococcus aureus [18]): 2 µg/mL; MIC50 (Staphylococcus aureus [19]): 0.25 µg/mL; MIC90 (Staphylococcus aureus [19]): 32 µg/mL; Activity (Staphylococcus aureus [2]): 80%; Activity (Staphylococcus aureus [4]): 80%; Activity (Staphylococcus aureus [6]): 71%; MIC50 (Listeria monocytogenes [16]): 0.06 µg/mL; MIC90 (Listeria monocytogenes [16]): 0.06 µg/mL; MIC (Streptococcus mitis [17]): < 0.008 µg/mL; MIC50 (Streptococcus mitis [17]): 4 µg/mL
COc1ncc(C2c3ccccc3C=NN2C(=O)/C=C/c2cc(Cc3cnc(N)nc3N)cc(OC)c2OC)cn1 (centres undefined),100%,0.03 µg/mL,0.06 µg/mL,0.03 µg/mL,0.25 µg/mL,0.06 µg/mL,8 µg/mL,86%,0.06 µg/mL,0.06 µg/mL,0.03 µg/mL,0.06 µg/mL,0.015 µg/mL,0.06 µg/mL,0.03 µg/mL,0.06 µg/mL,0.06 µg/mL,0.12 µg/mL,0.06 µg/mL,4 µg/mL,MIC50 (Staphylococcus aureus [18]): 0.03 µg/mL; MIC90 (Staphylococcus aureus [18]): 0.03 µg/mL; MIC (Staphylococcus aureus [19]): 0.015 µg/mL; MIC50 (Staphylococcus aureus [19]): 0.015 µg/mL; MIC90 (Staphylococcus aureus [19]): 0.06 µg/mL; Activity [20]: 100%; Activity [21]: 100%; Activity [22]: 100%; Activity [23]: 100%; Activity (Streptococcus pneumoniae [14]): 100%; Activity (Corynebacterium sp. [24]): 83%; MIC (Listeria monocytogenes [16]): 0.015 µg/mL; MIC50 (Listeria monocytogenes [16]): 0.015 µg/mL; MIC90 (Listeria monocytogenes [16]): 0.015 µg/mL; Activity (Listeria monocytogenes [25]): 100%; Activity (Streptococcus mitis [26]): 100%; MIC (Streptococcus mitis [17]): < 0.008 µg/mL; MIC50 (Streptococcus mitis [17]): < 0.008 µg/mL
CN[C@H](CC(C)C)C(=O)N[C@H]1C(=O)N[C@@H](CC(N)=O)C(=O)N[C@H]2C(=O)N[C@H]3C(=O)N[C@H](C(=O)N[C@H](C(=O)O)c4cc(O)cc(O)c4-c4cc3ccc4O)[C@H](O)c3ccc(c(Cl)c3)Oc3cc2cc(c3O[C@@H]2O[C@H](CO)[C@@H](O)[C@H](O)[C@H]2O[C@H]2C[C@](C)(N)[C@H](O)[C@H](C)O2)Oc2ccc(cc2Cl)[C@H]1O [VANCOMYCIN],100%,1 µg/mL,2 µg/mL,2 µg/mL,4 µg/mL,1 µg/mL,2 µg/mL,100%,0.25 µg/mL,0.25 µg/mL,0.25 µg/mL,0.25 µg/mL,0.12 µg/mL,0.5 µg/mL,0.12 µg/mL,0.12 µg/mL,0.12 µg/mL,0.25 µg/mL,0.25 µg/mL,0.5 µg/mL,MIC50 (Staphylococcus aureus [18]): 1 µg/mL; MIC90 (Staphylococcus aureus [18]): 1 µg/mL; MIC50 (Staphylococcus aureus [19]): 1 µg/mL; MIC90 (Staphylococcus aureus [19]): 1 µg/mL; Activity (Staphylococcus aureus [2]): 100%; Activity (Staphylococcus aureus [4]): 96%; Activity (Staphylococcus aureus [6]): 52%; Activity [20]: 100%; Activity [21]: 100%; MIC [11]: 0.12 µg/mL; Activity [22]: 100%; MIC [12]: 0.12 µg/mL; Activity [23]: 100%; Activity (Streptococcus pneumoniae [14]): 100%; MIC (Listeria monocytogenes [16]): 1 µg/mL; MIC50 (Listeria monocytogenes [16]): 1 µg/mL; MIC90 (Listeria monocytogenes [16]): 1 µg/mL; MIC50 (Streptococcus mitis [17]): 1 µg/mL
COc1cc(Cc2cnc(N)nc2N)cc(/C=C/C(=O)N2N=Cc3ccccc3C2c2cnc(N(C)C)nc2)c1OC (centres undefined),100%,0.25 µg/mL,0.25 µg/mL,0.25 µg/mL,0.5 µg/mL,0.06 µg/mL,8 µg/mL,86%,0.06 µg/mL,0.06 µg/mL,0.06 µg/mL,0.12 µg/mL,0.06 µg/mL,0.06 µg/mL,0.06 µg/mL,0.06 µg/mL,0.12 µg/mL,0.25 µg/mL,0.12 µg/mL,4 µg/mL,MIC50 (Staphylococcus aureus [18]): 0.03 µg/mL; MIC90 (Staphylococcus aureus [18]): 0.03 µg/mL; MIC50 (Staphylococcus aureus [19]): 0.06 µg/mL; MIC90 (Staphylococcus aureus [19]): 0.25 µg/mL; MIC [9]: 0.06 µg/mL; Activity [20]: 100%; MIC [10]: 0.06 µg/mL; Activity [21]: 100%; Activity [22]: 100%; MIC [12]: 0.06 µg/mL; Activity [23]: 100%; Activity (Streptococcus pneumoniae [14]): 100%; Activity (Corynebacterium sp. [24]): 83%; MIC (Listeria monocytogenes [16]): 0.03 µg/mL; MIC50 (Listeria monocytogenes [16]): 0.03 µg/mL; MIC90 (Listeria monocytogenes [16]): 0.03 µg/mL; Activity (Listeria monocytogenes [25]): 100%; Activity (Streptococcus mitis [26]): 100%; MIC50 (Streptococcus mitis [17]): 0.03 µg/mL
COc1cc(Cc2cnc(N)nc2N)cc(/C=C/C(=O)N2N=Cc3ccccc3C2c2cnc(N3CCOCC3)nc2)c1OC (centres undefined),100%,0.06 µg/mL,0.06 µg/mL,0.06 µg/mL,0.5 µg/mL,0.06 µg/mL,4 µg/mL,86%,0.06 µg/mL,0.12 µg/mL,0.06 µg/mL,0.12 µg/mL,0.06 µg/mL,0.12 µg/mL,0.03 µg/mL,0.06 µg/mL,0.12 µg/mL,0.12 µg/mL,0.12 µg/mL,4 µg/mL,MIC50 (Staphylococcus aureus [18]): 0.12 µg/mL; MIC90 (Staphylococcus aureus [18]): 0.25 µg/mL; MIC (Staphylococcus aureus [19]): 0.06 µg/mL; MIC50 (Staphylococcus aureus [19]): 0.06 µg/mL; MIC90 (Staphylococcus aureus [19]): 0.06 µg/mL; MIC (Staphylococcus aureus [5]): 0.06 µg/mL; Activity [20]: 100%; MIC [10]: 0.06 µg/mL; Activity [21]: 100%; Activity [22]: 100%; MIC [12]: 0.03 µg/mL; Activity [23]: 100%; Activity (Streptococcus pneumoniae [14]): 100%; Activity (Corynebacterium sp. [24]): 83%; MIC (Listeria monocytogenes [16]): 0.06 µg/mL; MIC50 (Listeria monocytogenes [16]): 0.06 µg/mL; MIC90 (Listeria monocytogenes [16]): 0.06 µg/mL; Activity (Listeria monocytogenes [25]): 100%; Activity (Streptococcus mitis [26]): 100%; MIC50 (Streptococcus mitis [17]): 0.015 µg/mL
